Measured values pooled from the literature.
Each line is one published result; the experiments were not run side by side. Values after ≈ are worked out from the molar mass of the structure shown.

With `CC(C)(C#Cc1ccc(-c2ccc(Cl)c3c(NS(C)(=O)=O)nn(CC(F)(F)F)c23)c([C@H](CC2CCCC2)NC(=O)Cn2nc(C(F)(F)F)c3c2C(F)(F)[C@@H]2C[C@H]32)n1)S(C)(=O)=O` the EC50 was 0.073 nM (Human immunodeficiency virus 1; viral replication, inhibitor).
With `CCOC(=O)c1c(NCCCCN)c2c([nH]c1=O)CCC2` the EC50 was > 100000 nM (Human immunodeficiency virus 1; viral replication, inhibitor; IIIB; 72 h).
For `O=c1[nH]ncc(NN=Cc2cn(-c3ccccc3)nc2-c2cc3ccccc3oc2=O)c1Cl`, the CC50 was 36.2 µM (CCRF-CEM; cell growth or viability; 48 h).
With `CCCNc1c2c([nH]c(=O)c1C(=O)OCC)CCC2` the EC50 was 30600 nM (Human immunodeficiency virus 1; viral replication, inhibitor; IIIB; 72 h).
`CC(C)(C#Cc1ccc(-c2ccc(Cl)c3c(NS(C)(=O)=O)nn(CC(F)(F)F)c23)c([C@H](Cc2cc(F)cc(F)c2)NC(=O)Cn2nc(C(F)(F)F)c3c2C(F)(F)[C@@H]2C[C@H]32)n1)S(C)(=O)=O` gave an EC50 of 0.19 nM (Human immunodeficiency virus 1; viral replication, inhibitor).
The EC50 of `CCOC(=O)c1c(NCCC(C)C)c2c([nH]c1=O)CCC2` is reported as 9090 nM (Human immunodeficiency virus 1; viral replication, inhibitor; IIIB; 72 h).
For `CC(=O)ON=C1C=CC(=C(C#N)c2ccccc2)C=C1`, the IC50 was 24 µg/mL (HDF-1; cell growth or viability, MTT; 72 h).
The IC50 of `Cc1nc(Nc2ncc(C(=O)Nc3c(C)cccc3Cl)s2)cc(N2CC[C@H](O)C2)n1` is reported as > 10 µM (CCRF-CEM; cell growth or viability, ATP luminescence; 72 h).
`CCOC(=O)c1c(N(CC)CC)c2c([nH]c1=O)CCC2` has an EC50 of 79300 nM (Human immunodeficiency virus 1; viral replication, inhibitor; IIIB; 72 h).
The MIC90 of `CO[C@H]1/C=C/O[C@@]2(C)Oc3c(C)c(O)c4c(O)c(c(/C=N/N5CCN(C)CC5)c(O)c4c3C2=O)NC(=O)/C(C)=C\C=C\[C@H](C)[C@H](O)[C@@H](C)[C@@H](O)[C@@H](C)[C@H](OC(C)=O)[C@@H]1C` is reported as 10 µM (≈ 8.23 µg/mL) (Mycobacterium marinum; microbial growth).
For `CC(C)(C#Cc1ccc(-c2ccc(Cl)c3c(NS(C)(=O)=O)nn(CC(F)(F)F)c23)c([C@@H](CC2CC2)NC(=O)Cn2nc(C(F)(F)F)c3c2C(F)(F)[C@@H]2C[C@H]32)n1)S(C)(=O)=O`, the EC50 was 3.8 nM (Human immunodeficiency virus 1; viral replication, inhibitor).
With `O=C(N[C@@H](CSCc1ccccc1)C(=O)NO)c1ccccc1` the IC50 was 68.2 µM (HCC4006; cell growth or viability, MTT; 48 h).
For `Cc1cc(/C=C/C#N)cc(C)c1Nc1ccnc(Nc2ccc(C#N)cc2)n1`, the EC50 was 0.89 nM (Human immunodeficiency virus 1; viral replication, inhibitor; TZM-bl, IIIB; 48 h).
